From ChEMBL document CHEMBL2021842, “COMPARE analysis of the toxicity of an iminoquinone derivative of the imidazo[5,4-f]benzimidazoles with NAD(P)H:quinone oxidoreductase 1 (NQO1) activity and computational docking of quinones as NQO1 substrates” (Bioorg Med Chem, 2012)

Columns and labels:
HeLa = assay: Cytotoxicity against human HeLa cells assessed as reduction in mean cell viability after 72 hrs by MTT assay; format: functional, cell-based
In short: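 HeLa-CCL-2 cells in DMEM with 10% heat-inactivated FBS, 2 mM L-glutamine and nonessential amino acids. Plated at 1000 cells/well with 24 h adherence. Treated in ethanol (1% final) for 72 h at 37 °C under 5% CO₂, with ethanol controls. Absorbance of DMSO-dissolved formazan at 550 nm, 690 nm reference. IC₅₀ by nonlinear regression of percent viability.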

DU-145 = assay: Cytotoxicity against human DU145 cells assessed as reduction in mean cell viability after 72 hrs by MTT assay; format: functional, cell-based; conditions: DU-145, 72 h
In short: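 DU-145 prostate cells in RPMI-1640 with 10% heat-inactivated FBS, penicillin–streptomycin and 2 mM L-glutamine. Seeded at 2000 cells/well and left 24 h to adhere. Compound added in ethanol (1% final) for 72 h at 37 °C, 5% CO₂, with ethanol-only controls. Formazan dissolved in DMSO and read at 550 nm (690 nm reference). IC₅₀ derived by nonlinear regression of viability versus vehicle.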

[1] = Cytotoxicity against human GM00637 cells assessed as reduction in mean cell viability after 72 hrs by MTT assay; format: cell-based; conditions: GM00637, 72 h
In short: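 SV40-transformed normal skin fibroblasts (GM00637) in MEM Eagle–Earle BSS with 15% heat-inactivated FBS, 2 mM L-glutamine, 2× amino acids and vitamins. Seeded at 10,000 cells/well and left 24 h to adhere. Ethanol-delivered compound (1% final) for 72 h at 37 °C, 5% CO₂. MTT formazan in DMSO read at 550/690 nm. Viability relative to vehicle; IC₅₀ by nonlinear regression.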

CCCCn1cnc2c1C(=O)c1ncn(CCCC)c1C2=O
IC50 (HeLa): 440 nM | IC50 (DU-145): 1340 nM | IC50 [1]: 1050 nM
